ChEMBL document CHEMBL2040727, “Substituted thiazoles VI. Synthesis and antitumor activity of new 2-acetamido- and 2 or 3-propanamido-thiazole analogs” (2012)

Experiments:
Assay type in all cases: functional
HL-60(TB) = experiment: Growth inhibition of human HL-60(TB) cells at 10 uM after 48 hrs by coulter counter analysis; settings: HL-60, 48 h, read-out: GI
Outline: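 Cells grown in RPMI 1640 with 10% FBS. Compound was dissolved in DMSO and diluted in PBS (under 1% DMSO final), then added in duplicate wells to culture at 6 × 10⁴ cells/ml. PBS/DMSO vehicle controls were included. Incubated at 37 °C, humidified 5% CO₂, for 48 h. Cells were diluted 10-fold in saline and Coulter-counted. Single-dose NCI-60 screen, read as percent growth inhibition.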

K562 = experiment: Growth inhibition of human K562 cells at 10 uM after 48 hrs by coulter counter analysis; settings: K562, 48 h, read-out: GI
Outline: (§1)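 Single-dose NCI 60-line panel screen of test compounds. Cells grown in RPMI 1640 with 10% FBS. Compounds dissolved in DMSO, then diluted in phosphate buffer saline (final DMSO below 1%). Wells run in duplicate at 6 × 10⁴ cells/ml. Controls held PBS and DMSO at matching dilutions. Incubation 48 h at 37 °C under humidified 5% CO2. Cells diluted tenfold in saline and counted by Coulter counter. Percent growth inhibition taken from mean-graph of treated-cell growth.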

EKVX = experiment: Growth inhibition of human EKVX cells at 10 uM after 48 hrs by coulter counter analysis; settings: read-out: GI; outline: as §1
HOP-62 = experiment: Growth inhibition of human HOP62 cells at 10 uM after 48 hrs by coulter counter analysis; settings: HOP-62, 48 h, read-out: GI; outline: as §1
HOP-92 = experiment: Growth inhibition of human HOP92 cells at 10 uM after 48 hrs by coulter counter analysis; settings: HOP-92, 48 h, read-out: GI; outline: as §1
NCI-H23 = experiment: Growth inhibition of human NCI-H23 cells at 10 uM after 48 hrs by coulter counter analysis; settings: NCI-H23, 48 h, read-out: GI; outline: as §1
SF-295 = experiment: Growth inhibition of human SF295 cells at 10 uM after 48 hrs by coulter counter analysis; settings: SF-295, 48 h, read-out: GI; outline: as §1
SNB-19 = experiment: Growth inhibition of human SNB19 cells at 10 uM after 48 hrs by coulter counter analysis; settings: SNB-19, 48 h, read-out: GI; outline: as §1
U-251 = experiment: Growth inhibition of human U251 cells at 10 uM after 48 hrs by coulter counter analysis; settings: U-251, 48 h, read-out: GI
Outline: (§2)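 Single-dose screen in the NCI 60 cell line panel. Cells grown in RPMI 1640 with 10% FBS. Compounds dissolved in DMSO and diluted in phosphate buffered saline, final DMSO under 1%. Duplicate wells seeded from culture at 6 × 10⁴ cells/ml. Incubated 48 h at 37 °C, humidified, 5% CO2. Cells diluted tenfold in saline and Coulter-counted. Percent growth inhibition computed against PBS/DMSO controls.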

Malme-3M = experiment: Growth inhibition of human MALME-3M cells at 10 uM after 48 hrs by coulter counter analysis; settings: read-out: GI; outline: as §1
SK-MEL-2 = experiment: Growth inhibition of human SK-MEL-2 cells at 10 uM after 48 hrs by coulter counter analysis; settings: SK-MEL-2, 48 h, read-out: GI; outline: as §1
UACC-62 = experiment: Growth inhibition of human UACC62 cells at 10 uM after 48 hrs by coulter counter analysis; settings: UACC-62, 48 h, read-out: GI; outline: as §2
OVCAR-3 = experiment: Growth inhibition of human OVCAR3 cells at 10 uM after 48 hrs by coulter counter analysis; settings: OVCAR-3, 48 h, read-out: GI; outline: as §1
OVCAR-5 = experiment: Growth inhibition of human OVCAR5 cells at 10 uM after 48 hrs by coulter counter analysis; settings: OVCAR-5, 48 h, read-out: GI; outline: as §1
OVCAR-8 = experiment: Growth inhibition of human OVCAR8 cells at 10 uM after 48 hrs by coulter counter analysis; settings: OVCAR-8, 48 h, read-out: GI; outline: as §1
A498 = experiment: Growth inhibition of human A498 cells at 10 uM after 48 hrs by coulter counter analysis; settings: A498, 48 h, read-out: GI; outline: as §1
SN12C = experiment: Growth inhibition of human SN12C cells at 10 uM after 48 hrs by coulter counter analysis; settings: read-out: GI; outline: as §1
UO-31 = experiment: Growth inhibition of human UO31 cells at 10 uM after 48 hrs by coulter counter analysis; settings: UO-31, 48 h, read-out: GI; outline: as §2
BT-549 = experiment: Growth inhibition of human BT549 cells at 10 uM after 48 hrs by coulter counter analysis; settings: BT-549, 48 h, read-out: GI; outline: as §1
T47D = experiment: Growth inhibition of human T47D cells at 10 uM after 48 hrs by coulter counter analysis; settings: read-out: GI; outline: as §2
MDA-MB-468 = experiment: Growth inhibition of human MDA-MB-468 cells at 10 uM after 48 hrs by coulter counter analysis; settings: MDA-MB-468, 48 h, read-out: GI; outline: as §1
SK-OV-3 = experiment: Growth inhibition of human SKOV3 cells at 10 uM after 48 hrs by coulter counter analysis; settings: SK-OV-3, 48 h, read-out: GI; outline: as §1
TK-10 = experiment: Growth inhibition of human TK10 cells at 10 uM after 48 hrs by coulter counter analysis; settings: TK-10, 48 h, read-out: GI; outline: as §2
UACC-257 = experiment: Growth inhibition of human UACC257 cells at 10 uM after 48 hrs by coulter counter analysis; settings: UACC-257, 48 h, read-out: GI; outline: as §2

SMILES | inhibition of growth at 10 µM (HL-60(TB)) [%] | inhibition of growth at 10 µM (K562) [%] | inhibition of growth at 10 µM (EKVX) [%] | inhibition of growth at 10 µM (HOP-62) [%] | inhibition of growth at 10 µM (HOP-92) [%] | inhibition of growth at 10 µM (NCI-H23) [%] | inhibition of growth at 10 µM (SF-295) [%] | inhibition of growth at 10 µM (SNB-19) [%] | inhibition of growth at 10 µM (U-251) [%] | inhibition of growth at 10 µM (Malme-3M) [%] | inhibition of growth at 10 µM (SK-MEL-2) [%] | inhibition of growth at 10 µM (UACC-62) [%] | inhibition of growth at 10 µM (OVCAR-3) [%] | inhibition of growth at 10 µM (OVCAR-5) [%] | inhibition of growth at 10 µM (OVCAR-8) [%] | inhibition of growth at 10 µM (A498) [%] | inhibition of growth at 10 µM (SN12C) [%] | inhibition of growth at 10 µM (UO-31) [%] | inhibition of growth at 10 µM (BT-549) [%] | inhibition of growth at 10 µM (T47D) [%] | other results
CCOC(=O)c1sc(NC(=O)C(C)N2CCOCC2)nc1C (stereo not drawn) | < 10 | < 10 | < 10 | < 10 | < 10 | < 10 | < 10 | < 10 | < 10 | < 10 | < 10 | < 10 | < 10 | < 10 | < 10 | < 10 | < 10 | 14.2 | < 10 | < 10 | inhibition of growth at 10 µM (MDA-MB-468): < 10%; inhibition of growth at 10 µM (SK-OV-3): < 10%; inhibition of growth at 10 µM (TK-10): < 10%; inhibition of growth at 10 µM (UACC-257): < 10%
Cc1csc(NC(=O)C(C)N2CCN(c3ccccc3)CC2)n1 (stereo not drawn) | < 10 | < 10 | < 10 | < 10 | < 10 | < 10 | < 10 | < 10 | < 10 | < 10 | < 10 | < 10 | < 10 | < 10 | < 10 | < 10 | < 10 | 17.9 | < 10 | < 10 | inhibition of growth at 10 µM (MDA-MB-468): < 10%; inhibition of growth at 10 µM (SK-OV-3): < 10%; inhibition of growth at 10 µM (TK-10): < 10%; inhibition of growth at 10 µM (UACC-257): < 10%
